Source: ChEMBL document CHEMBL2440065, “Identification of a novel benzoxazolone derivative as a selective, orally active 18 kDa translocator protein (TSPO) ligand” (J Med Chem, 2013)
≈ marks a conversion by molar mass, not a printed value.

How the values were obtained:
[1] = Metabolic stability in rat liver S9 fraction assessed as compound remaining at 1 uM after 30 mins in presence of NADPH; format: ADME, subcellular; details: read-out: Stability
Translocator protein = Translocator protein (Rattus norvegicus, UniProt P16257); assay: Displacement of [3H]PK11195 from Sprague-Dawley rat kidney TSPO after 1 hr by liquid scintillation counting analysis
Chain of Translocator protein (P16257 whole entry, looked up): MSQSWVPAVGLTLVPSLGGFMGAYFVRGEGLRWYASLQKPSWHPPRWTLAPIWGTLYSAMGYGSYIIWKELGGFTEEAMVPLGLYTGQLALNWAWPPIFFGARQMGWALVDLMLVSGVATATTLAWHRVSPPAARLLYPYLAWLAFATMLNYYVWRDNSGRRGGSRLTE

Rattus norvegicus = species: Rattus norvegicus; assay: Displacement of [3H]flumazenil from Sprague-Dawley rat cerebral cortex CBR at 10 uM after 1 hr by liquid scintillation counting analysis; format: tissue-based
[2] = Solubility of the compound at pH 2.5 by HPLC analysis; format: physicochemical; details: buffer
In short: (§1)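 Compound (1 mg) shaken in 0.4 mL buffered solution at pH 7.4 or pH 2.5, then centrifuged; dissolved compound in the supernatant quantified by HPLC.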

CYP2C19 = CYP2C19 (Homo sapiens, UniProt P33261); assay: Inhibition of CYP2C19 (unknown origin) at 1 uM; format: ADME
Chain of CYP2C19 (P33261 whole entry): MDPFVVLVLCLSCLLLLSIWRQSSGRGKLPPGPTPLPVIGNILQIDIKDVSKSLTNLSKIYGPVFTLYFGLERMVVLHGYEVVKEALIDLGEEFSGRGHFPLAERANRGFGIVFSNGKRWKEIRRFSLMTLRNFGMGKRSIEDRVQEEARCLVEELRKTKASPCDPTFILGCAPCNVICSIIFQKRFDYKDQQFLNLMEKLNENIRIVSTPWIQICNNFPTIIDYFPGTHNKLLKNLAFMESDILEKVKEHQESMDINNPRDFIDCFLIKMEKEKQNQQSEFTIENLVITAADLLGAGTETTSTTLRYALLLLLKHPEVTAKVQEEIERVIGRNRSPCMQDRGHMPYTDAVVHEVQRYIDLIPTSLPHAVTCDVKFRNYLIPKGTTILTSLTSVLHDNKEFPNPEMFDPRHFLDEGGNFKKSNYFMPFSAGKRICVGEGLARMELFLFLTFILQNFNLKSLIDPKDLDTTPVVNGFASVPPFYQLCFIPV

[3] = Solubility of the compound at pH 7.4 by HPLC analysis; format: physicochemical; details: buffer; in short: as §1
[4] = Solubility of the compound at pH 6.8; format: physicochemical; details: buffer
In short: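 Solubility measured in pH 6.8 buffer containing bile acids; compound tested as free base and as HCl salt.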

[5] = Displacement of [3H]batrachotoxin from rat brain sodium channel site 2; format: tissue-based

Row | Structure (SMILES) | remaining at 0.5 h, 1 µM [1] [%] | Ki (Translocator protein) [nM] | inhibition (Rattus norvegicus) [%] | solubility [2] [µg/mL] | inhibition at 1 µM (CYP2C19) [%] | solubility [3] [µg/mL] | solubility [4] [µg/mL] | IC50 [5] [nM]
1 | CN(C(=O)Cn1c(=O)oc2ccc(-c3ccc(OC(F)(F)F)cc3)cc21)c1cccnc1 | 32 | 4.9 | – | 4 (≈ 9.02 µM) | – | < 1 | 20 (≈ 45.1 µM) | 700
2 | CN(C(=O)Cn1c(=O)oc2ccc(-c3ccccc3)cc21)c1cccnc1 | – | – | – | 180 (≈ 501 µM) | – | – | – | > 1000
3 | CN(C(=O)Cn1c(=O)oc2ccc(-c3ccc(C(F)(F)F)cc3)cc21)c1cccnc1 | 24 | 9.8 | 6 | < 1 | – | < 1 | – | –
4 | CN(C(=O)Cn1c(=O)oc2ccc(-c3ccncc3)cc21)c1ccc(C(F)(F)F)cc1 | 35 | 6.6 | 0 | > 1000 | 73 | 3 (≈ 7.02 µM) | – | –

Further lines, with some results ahead:

Row | remaining at 0.5 h, 1 µM [1] [%] | Ki (Translocator protein) [nM] | inhibition (Rattus norvegicus) [%] | solubility [2] [µg/mL] | inhibition at 1 µM (CYP2C19) [%] | solubility [3] [µg/mL] | Structure (SMILES) | solubility [4] [µg/mL] | IC50 [5] [nM]
5 | 0 | 4.4 | 21 | – | – | – | CCN(C(=O)Cn1c(=O)oc2ccc(-c3cccnc3)cc21)c1ccccc1 | – | –
6 | 24 | 3 | 5 | 860 (≈ 2300 µM) | 71 | 2 (≈ 5.36 µM) | CCN(C(=O)Cn1c(=O)oc2ccc(-c3ccncc3)cc21)c1ccccc1 | – | –
7 | 9 | 19 | 0 | – | – | – | COc1ccc(N(C)C(=O)Cn2c(=O)oc3ccc(-c4cccnc4)cc32)cc1 | – | –
8 | – | – | – | 730 (≈ 2030 µM) | – | 1 (≈ 2.78 µM) | CN(C(=O)Cn1c(=O)oc2ccc(-c3ccncc3)cc21)c1ccccc1 | – | –
9 | – | – | – | 1 (≈ 2.79 µM) | – | – | CN(C(=O)Cn1c(=O)oc2ccc(-c3ccccc3)cc21)c1ccccc1 | – | –
